The term inhibition denotes how much of the control response was suppressed. Read a high inhibition as strong suppression. One may read the EC50 as the concentration needed to bring the measured effect to its halfway point. A low value points to a more potent agent.

From ChEMBL document CHEMBL1177765, “Synthesis and biological evaluation of new cytotoxic azanaphthoquinone pyrrolo-annelated derivatives” (Bioorg Med Chem Lett, 2010) come the findings set out here.

Assay [1] concerns SF-268. In words: Cytotoxicity against human SF268 cells at 3.16 ug/mL after 48 hrs by XTT assay. The format is functional. The following applies: SF-268, 48 h. For orientation: Tetrazolium assays rely on reduction of a dye to a coloured formazan, in cell work by metabolically active cells.
Assay [2] deals with SK-OV-3. Nature of the assay: Cytotoxicity against human SKOV3 cells at 3.16 ug/mL after 48 hrs by XTT assay. The settings on record: SK-OV-3, 48 h. Type of assay: functional.
Assay [3] in a line: Cytotoxicity against human RKOp27 cells at 3.16 ug/mL after 48 hrs by XTT assay. Type of assay: functional. The following applies: RKOp27, 48 h.
The subject of assay [4] is NCI-H460. Nature of the assay: Cytotoxicity against human NCI-H460 cells at 3.16 ug/mL after 48 hrs by XTT assay. The format is functional. The settings on record: NCI-H460, 48 h.
A short description of assay [5]: Cytotoxicity against human KB/HeLa cells at 3.16 ug/mL after 48 hrs by XTT assay. Type of assay: functional.
Assay [6] in a line: Cytotoxicity against human RKOp27IND cells at 3.16 ug/mL after 48 hrs by XTT assay. The format is functional.
The subject of assay [7] is NCI-H460. In words: Cytotoxicity against human NCI-H460 cells after 48 hrs by XTT assay. The format is functional, cell-based. The following applies: NCI-H460, 48 h. In outline:
(§1)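 XTT assay of cell proliferation after 48 h exposure. EC50 is the concentration giving 50% inhibition, fitted by nonlinear regression to data from at least two independent assays.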

Assay [8] is described as follows: Cytotoxicity against human KB/HeLa cells after 48 hrs by XTT assay. Type of assay: functional, cell-based. In outline:
as §1

Assay [9] can be described thus: Cytotoxicity against human RKOp27IND cells after 48 hrs by XTT assay. The format is functional, cell-based.
Assay [10] in a line: Cytotoxicity against human RKOp27 cells after 48 hrs by XTT assay. Type of assay: functional, cell-based. The settings on record: RKOp27, 48 h. In outline:
as §1

For assay [11], the system named is SF-268. In words: Cytotoxicity against human SF268 cells after 48 hrs by XTT assay. The format is functional, cell-based. The following applies: SF-268, 48 h. In outline:
as §1

Assay [12] deals with SK-OV-3. In words: Cytotoxicity against human SKOV3 cells after 48 hrs by XTT assay. Type of assay: functional, cell-based. The following applies: SK-OV-3, 48 h. In outline:
as §1

Assay [13] in a line: Cell cycle arrest in human RKOp27 cells assessed as accumulation at G2/M phase. The format is functional, cell-based.
Assay [14] has as its system Nucleic Acid. Nature of the assay: Binding affinity to DNA at 125 uM. The format is nucleic-acid assay. In outline: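 UV-absorbance DNA intercalation assay. Stocks up to 5 mM were made in 5% (v:v) DMSO or methanol, then diluted stepwise in pH 7 buffer (5 mM NaH2PO4, 5 mM Na2HPO4, 70 mM NaCl) to give absorbance maximum about 1–2. Spectra were read from 350 to 600 nm with or without 2 mg/ml calf thymus DNA. Acridine orange was the reference.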

The nature of assay [15]: Cell cycle arrest in human RKOp27IND cells assessed as accumulation at G2/M phase. The format is functional, cell-based.

Molecules are shown by their SMILES. In brackets after ≈: the same amount, converted by molar mass. Activity calls are given as the source filed them. No cut-off for these calls is given here.

Consider `CN(C)CCCn1ccc2c1C(=O)c1ncccc1C2=O`, for which the inhibition at 3.16 µg/mL in [1], in [2], in assay [3], in [4], in assay [5] and in assay [6] was less than 50% throughout.
`CN(C)CCCn1ccc2c1C(=O)c1ccncc1C2=O`: the EC50 in [7], in assay [8], in assay [9], in assay [10], in assay [11] and in [12] was 3 µg/mL (≈ 10.6 µM) throughout.
Consider `CN(C)CCCn1ccc2c1C(=O)c1cccnc1C2=O`, for which the inhibition at 3.16 µg/mL in assay [1], in assay [2], in [3], in assay [4], in [5] and in assay [6] was less than 50% in each case.
With `CN(C)CCCn1ccc2c1C(=O)c1cncnc1C2=O`, the EC50 in [7] was found to be 0.177 µg/mL (≈ 0.623 µM); in assay [8], 0.28 µg/mL (≈ 0.985 µM); in assay [9], 0.44 µg/mL (≈ 1.55 µM); in [10], 0.246 µg/mL (≈ 0.865 µM); in assay [11] it was 0.198 µg/mL (≈ 0.696 µM); in assay [12], 0.452 µg/mL (≈ 1.59 µM).
For `CN(C)CCCn1ccc2c1C(=O)c1nccnc1C2=O`, the inhibition at 3.16 µg/mL in assay [1], in assay [2], in assay [3], in assay [4], in [5] and in assay [6] was less than 50% in each case.
As for `CN(C)CCn1ccc2c1C(=O)c1ncccc1C2=O`, the inhibition at 3.16 µg/mL in assay [1], in assay [2], in assay [3], in [4], in [5] and in [6] was less than 50% throughout.
As to `CN(C)CCn1ccc2c1C(=O)c1nccnc1C2=O`, the EC50 in [7] was 1.12 µg/mL (≈ 4.15 µM); in [8], 1.37 µg/mL (≈ 5.06 µM); in assay [9], 2.97 µg/mL (≈ 11 µM); in assay [10] it was 1.19 µg/mL (≈ 4.42 µM); in [11], 2.7 µg/mL (≈ 9.99 µM); in [12] it was 3 µg/mL (≈ 11.1 µM).
Take `CN(C)CCn1ccc2c1C(=O)c1cccnc1C2=O`: the inhibition at 3.16 µg/mL in assay [1], in assay [2], in [3], in assay [4], in [5] and in assay [6] was less than 50% in each case.
Consider `CN(C)CCn1ccc2c1C(=O)c1ccncc1C2=O`, for which the EC50 in assay [7], in assay [8], in [9], in assay [10], in assay [11] and in assay [12] was 3 µg/mL (≈ 11.1 µM) throughout.
Turning to `CN(C)CCn1ccc2c1C(=O)c1cncnc1C2=O`, the EC50 was 0.082 µg/mL (≈ 0.303 µM) in [7]; 0.173 µg/mL (≈ 0.64 µM) in [8]; 0.377 µg/mL (≈ 1.39 µM) in assay [9]; 0.173 µg/mL (≈ 0.64 µM) in [10]; 0.107 µg/mL (≈ 0.396 µM) in [11]; 0.239 µg/mL (≈ 0.884 µM) in assay [12]. Further, the result in [13], in assay [14] and in assay [15] was inactive.
